Measurements published in ChEMBL document CHEMBL4390648, “Chemical synthesis, crystal structure, versatile evaluation of their biological activities and molecular simulations of novel pyrithiobac derivatives” (Eur J Med Chem, 2019).
Values after ≈ are worked out from the molar mass of the structure shown. Active and inactive are the calls of the source. No cut-off for these calls is given here.

How the values were obtained:
Candida albicans [1] = experiment: Inhibition of Candida albicans AHAS catalytic subunit at 10 uM using pyruvate as substrate measured after 30 mins by colorimetric method relative to control
Method in brief: (§1)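 Colorimetric assay in 50 mM potassium phosphate pH 7.0 with 50 mM pyruvate, 1 mM thiamine diphosphate, 10 mM MgCl2 and 10 μM FAD. Incubated 30 min at 37 °C for plant AHAS and 30 °C for fungal AHAS. Acetolactate formed was then quantified.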

[2] = system: Severe acute respiratory syndrome-related coronavirus; experiment: Inhibition of SARS coronavirus M protease using AVLQSGFRKK as substrate at 20 uM by FRET assay relative to control
Method in brief: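 Purified SARS-CoV Mpro assayed by FRET. Protein, compound and substrate were preheated at 37 °C and oscillated. Fluorescence (ex 320/em 405 nm) was read every 5 s for 200 reads.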

Candida albicans [3] = experiment: Antifungal activity against Candida albicans isolate g5 grown in RPMI 1640 medium incubated for 24 hrs by microdilution method; format: functional; conditions: isolate g5, 24 h
Method in brief: (§2)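 C. albicans standard strain SC5314 and clinical isolates g5 and 17# tested by broth microdilution in YNB or RPMI 1640 medium. Plates incubated at 35 °C for up to 72 h, with visual readings taken at 24 h. MIC taken as the lowest concentration preventing visible growth.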

Tobacco mosaic virus [4] = experiment: Antiviral activity against Tobacco mosaic virus inoculated in Nicotiana tabacum leaves assessed as passivation by measuring local lesion numbers at 500 mg/l pre-incubated with virus for 30 mins followed by inoculation and measured up to 4 days; format: functional
Method in brief: (§3)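 Passivation assay: TMV mixed with an equal volume of compound solution for 30 min, then rubbed onto the left half of N. tabacum L. leaves. The right half received virus mixed with solvent as control. Local lesions counted 3–4 days after inoculation. Compounds tested at 500 or 100 mg/L.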

Candida albicans [5] = experiment: Antifungal activity against Candida albicans isolate g5 grown in YNB medium incubated for 24 hrs by microdilution method; format: functional; conditions: isolate g5, 24 h; method in brief: as §2
Candida albicans [6] = experiment: Antifungal activity against Candida albicans isolate 17 grown in YNB medium incubated for 24 hrs by microdilution method; format: functional; conditions: isolate 17, 24 h; method in brief: as §2
Candida albicans [7] = experiment: Antifungal activity against Candida albicans SC5314 grown in RPMI 1640 medium incubated for 24 hrs by microdilution method; format: functional; conditions: SC5314, 24 h; method in brief: as §2
Arabidopsis thaliana [8] = experiment: Inhibition of Arabidopsis thaliana AHAS catalytic subunit using pyruvate as substrate at 100 uM measured after 30 mins by colorimetric method relative to control; method in brief: as §1
Mythimna separata = experiment: Insecticidal activity against Mythimna separata assessed as larval mortality at 600 mg/l by leaf-dip method; format: functional
Sclerotinia sclerotiorum = experiment: Antifungal activity against Sclerotinia sclerotiorum assessed as reduction in growth at 50 mg/l by mycelium growth rate method relative to control; format: functional
Method in brief: (§4)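 Mycelium growth rate method against S. sclerotiorum, P. capsici, P. piricola, R. cerealis, W. anthracnose and R. bakanae. Each compound tested at 50 mg/L, with chlorothalonil and PTB as controls. Relative inhibitory ratio (%) calculated from mycelial growth.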

Ceratobasidium cereale [9] = experiment: Antifungal activity against Rhizoctonia cerealis assessed as reduction in growth mycelium growth rate method relative to control; format: functional, organism-based
Method in brief: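 EC50 against R. cerealis derived from mycelium growth-rate inhibition over a concentration series, using a probit fit: Probit = m(log10[I] − log10[EC50]) + 5.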

Colletotrichum = experiment: Antifungal activity against Colletotrichum (W. anthracnose) assessed as reduction in growth at 50 mg/l by mycelium growth rate method relative to control; format: functional; method in brief: as §4
Candida albicans [10] = experiment: Antifungal activity against Candida albicans SC5314 grown in YNB medium incubated for 24 hrs by microdilution method; format: functional; conditions: SC5314, 24 h; method in brief: as §2
Candida albicans [11] = experiment: Inhibition of Candida albicans AHAS catalytic subunit at 100 uM using pyruvate as substrate measured after 30 mins by colorimetric method relative to control; method in brief: as §1
[12] = system: Brassica rapa subsp. oleifera; experiment: Herbicidal activity against Brassica campestris L assessed as inhibition of rape root growth at 100 mg/l root growth incubated for 48 hrs relative to control; format: functional
Method in brief: (§5)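 Rape seeds soaked in distilled water for 4 h, then placed on filter paper wetted with inhibitor solution, 15 seeds per 6-cm dish. Germinated in the dark at 28 °C for 48 h. Mean length of 10 roots per plate measured.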

[13] = system: Botryosphaeria berengeriana; experiment: Antifungal activity against Physalospora pyricola assessed as reduction in growth at 50 mg/l by mycelium growth rate method relative to control; format: functional; method in brief: as §4
Fusarium fujikuroi = experiment: Antifungal activity against Gibberella fujikuroi assessed as reduction in growth at 50 mg/l by mycelium growth rate method relative to control; format: functional; method in brief: as §4
Ceratobasidium cereale [14] = experiment: Antifungal activity against Rhizoctonia cerealis assessed as reduction in growth at 50 mg/l by mycelium growth rate method relative to control; format: functional; method in brief: as §4
Arabidopsis thaliana [15] = experiment: Inhibition of Arabidopsis thaliana AHAS catalytic subunit using pyruvate as substrate at 10 uM measured after 30 mins by colorimetric method relative to control; method in brief: as §1
[16] = system: Brassica rapa subsp. oleifera; experiment: Herbicidal activity against Brassica campestris L assessed as inhibition of rape root growth at 10 mg/l root growth incubated for 48 hrs relative to control; format: functional; method in brief: as §5
Tobacco mosaic virus [17] = experiment: Antiviral activity against Tobacco mosaic virus inoculated in Nicotiana tabacum leaves assessed as passivation by measuring local lesion numbers at 100 mg/l pre-incubated with virus for 30 mins followed by inoculation and measured up to 4 days; format: functional; method in brief: as §3
Candida albicans [18] = experiment: Antifungal activity against Candida albicans isolate 17 grown in RPMI 1640 medium incubated for 24 hrs by microdilution method; format: functional; conditions: isolate 17, 24 h; method in brief: as §2
Phytophthora capsici = experiment: Antifungal activity against Phytophthora capsici assessed as reduction in growth at 50 mg/l by mycelium growth rate method relative to control; format: functional; method in brief: as §4

SMILES | inhibition (Candida albicans [1]) | inhibition [2] | MIC (Candida albicans [3]) | inhibition at 500 µg/mL (Tobacco mosaic virus [4]) | MIC (Candida albicans [5]) | MIC (Candida albicans [6]) | MIC (Candida albicans [7]) | inhibition (Arabidopsis thaliana [8]) | mortality at 600 µg/mL (Mythimna separata) | inhibition at 50 µg/mL (Sclerotinia sclerotiorum) | EC50 (Ceratobasidium cereale [9]) | inhibition at 50 µg/mL (Colletotrichum) | MIC (Candida albicans [10]) | inhibition (Candida albicans [11]) | inhibition (INH) [12] | inhibition at 50 µg/mL [13] | inhibition at 50 µg/mL (Fusarium fujikuroi) | inhibition at 50 µg/mL (Ceratobasidium cereale [14]) | inhibition (Arabidopsis thaliana [15]) | inhibition (INH) [16] | also measured
COc1cc(OC)nc(Sc2ccc(C(=O)O)cc2Cl)n1 | 62.3% | 0% | > 100 µg/mL | 0% | > 100 µg/mL | > 100 µg/mL | > 100 µg/mL | 100% | 50% | 83.3% | 9.2 µg/mL (≈ 28.2 µM) | 28.6% | > 100 µg/mL | 85% | 73.4% | 76.6% | 60.6% | 89.3% | 31.4% | 30.6% | inhibition (Tobacco mosaic virus [17]): inactive; MIC (Candida albicans [18]): > 100 µg/mL; inhibition at 50 µg/mL (Phytophthora capsici): 41.7%
COc1cc(OC)nc(Sc2ccc(C(=O)O)cc2F)n1 | 81.7% | 26.8% | > 100 µg/mL | 46.5% | > 100 µg/mL | > 100 µg/mL | > 100 µg/mL | 100% | 30% | 83.3% | 11.8 µg/mL (≈ 38 µM) | 40.5% | > 100 µg/mL | 91.7% | 82.2% | 50% | 48.5% | 91.7% | 40% | 48% | inhibition at 100 µg/mL (Tobacco mosaic virus [17]): 6.8%; MIC (Candida albicans [18]): > 100 µg/mL; inhibition at 50 µg/mL (Phytophthora capsici): 58.3%
